Hits are enriched below; roughly 4.6% of the tested compounds scored in any of these assays.
Arr AP2 block – human beta-arrestin and AP2 interaction inhibition | FITC-arrestin peptide / GST-AP2 beads, flow cytometry; AP2 beta2 appendage carries R879A mutation | inhibition, % at 10 µM | 0.31% of 340,000 active;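 active = inhibition above a set limit, near 3 SD of compounds lacking own fluorescence, cut at about 54% in these data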;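 note: plate controls were DMSO wells for no effect and 5 µM unlabelled arrestin peptide for full effect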
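System: GST-AP2 R879A glutathione beads; medium: PBS, Tween 20 0.05%, BSA 0.1%; reagent: fluorescein-tagged arrestin peptide at 50 nM final; schedule: pre-incubation 12 min, peptide binding 1 h, room temperature; detection: flow cytometry, FL1 (488/535 nm); read-out: inhibition as reduced fluorescein signal on beads, percent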
DSG3 Ab inh – blocks pemphigus antibody binding to human desmoglein-3. 0.48% of 310,000 active. binding (percent of control), % at 10 µM. DSG3-coupled beads, scFv-anti-DSG3-GFP binding, flow cytometry; active compounds read low. P32926. AID 588358;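 active = binding more than 3 SD below its plate's average and above zero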;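 note: hits lower antibody fragment binding to DSG3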
NALP1 inh – NALP1 inhibition; S. cerevisiae NALP1/ASC/caspase-1 growth, X-gal OD620, 72 h; inhibition, % at 10 µM; 0.61% of 280,000 active; AID 2071; in the data active = inhibition mostly above about 24%, no sharp cut-off; inactive = mostly below about 32%
ALR inh – blocks human ALR sulfhydryl oxidase activity. P55789. purified ALR, DTT oxidation, H2O2 HRP-luminol luminescence. inhibition, % (no concentration beside the values). 3.8% of 290,000 active. AID 485317;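 active = mean replicate inhibition above about 79%, with every replicate also reaching it, limit read from the data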
Target sequence (P55789 whole entry, looked up): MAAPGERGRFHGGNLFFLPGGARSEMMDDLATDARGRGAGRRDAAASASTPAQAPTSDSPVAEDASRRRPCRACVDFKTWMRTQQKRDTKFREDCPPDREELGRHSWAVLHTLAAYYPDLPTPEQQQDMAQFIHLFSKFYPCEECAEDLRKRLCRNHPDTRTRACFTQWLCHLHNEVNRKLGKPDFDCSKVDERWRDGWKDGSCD
PolyA inh – yeast polyadenylation inhibition | S. cerevisiae SKY197-pL101 polyadenylation reporter, beta-gal luminescence; efflux-impaired pdr1/pdr3 knockout yeast; score 100 = 6 SD above DMSO | activity score, % at 12 µM | 0.02% of 300,000 active;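 active = lowest replicate activity score at least 50, where 100 means six control SD above control mean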;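 note: yeast exposed to compound for 9 h at 30 °C; higher score means more reporter readthrough which indicates perturbed polyadenylation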
NLRP3 yeast inh – NALP3 inhibition in yeast | Yeast reconstituted NLRP3/ASC/caspase-1, beta-gal luminescence, 24 h | inhibition, % at 10 µM | 0.39% of 330,000 active;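 active = inhibition of 50% or more; inactive = inhibition below 50%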;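 note: plate controls were induced DMSO wells for no effect and uninduced yeast grown without galactose for full effect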
* marks the source's active call; other numbers are inactive results; nt = no result given.

SMILES	Arr AP2 block	DSG3 Ab inh	NALP1 inh	ALR inh	PolyA inh	NLRP3 yeast inh
CN(C)c1ccc(/C=C(\C#N)C(=O)c2ccccc2)cc1	10	164	37*	1	-15	nt
C[C@H](NC(=O)c1ncn2c1C(=O)N[C@@H](C)C2)C(=O)OC(C)(C)C	nt	105	nt	nt	nt	nt
CSc1nc2ccc(S(=O)(=O)Nc3c(C)n(C)n(-c4ccccc4)c3=O)cc2s1	5	79	-3	99*	-5	23
COc1ccc(N2CCN(CC(O)COC(c3ccc(F)cc3)c3ccc(F)cc3)CC2)cc1 (configuration not stated)	3	98	0	23	-14	nt
COc1cc(C(C)=O)ccc1OC(=O)N1CCOCC1	nt	95	nt	nt	nt	nt
CC(=O)Nc1ccc(NC(=O)Cc2sc(-c3cccnc3)nc2-c2ccc(C)cc2)cc1	-2	106	7	-7	-3	22
O=C(CSc1ccc(F)cc1)N1CCN(S(=O)(=O)c2ccccc2)CC1	7	96	17	nt	-19	33
O=C(Cn1cc(S(=O)(=O)N2CCCC2)c(S(=O)(=O)N2CCCC2)c1)NCc1ccco1	25	nt	18	-15	24	16
CCCOC(=O)c1ccc(Oc2cn[nH]c2-c2ccc(O)cc2O)cc1	2	100	12	85*	-20	15
N#C/C(=C\c1ccc(O)c(O)c1)C(=O)Nc1cccc2ncccc12	8	79	2	99*	11	25
CC(C)CN1CCC(=O)N(CCSc2ccc(Br)cc2)CC1	0	105	3	nt	2	19
CN(C)S(=O)(=O)c1cccc(-c2cn3ccccc3n2)c1	-4	101	9	99*	1	-4
CCOc1ccc(N2C(=O)CSC2c2ccncc2)cc1 (configuration not stated)	-1	104	6	100*	12	8
C[C@@H]1CN([C@@H](C)CO)C(=O)c2cc(NS(C)(=O)=O)ccc2O[C@@H](C)CCCCO[C@H]1CN(C)Cc1ccc2c(c1)OCO2	nt	102	nt	nt	nt	nt
CCOC(=O)C1=C(COC(=O)c2ccco2)NC(=O)NC1CC (configuration not stated)	38	nt	nt	-1	nt	7
O=C1c2c(O)cc(O)cc2O[C@H](c2ccc(O)cc2)[C@H]1O	-2	96	nt	87*	6	16
CN(C)CCc1cc2c(c3c1ccc1ccccc13)OCO2	13	115	14	-108	59*	5
CN(NC1CC(=O)N(c2ccccc2)C1=O)c1ccccc1 (configuration not stated)	0	99	25	97*	nt	nt
O=C(CCn1c(=S)oc2ccccc21)Nc1cc([N+](=O)[O-])ccc1F	30	93	4	2	1	9
Clc1cccc(CSc2nnc(-c3c[nH]c4ccccc34)o2)c1	-4	101	12	-18	-43	5
Cc1c(Cl)c(-c2n[nH]c(=S)n2-c2ccc(F)cc2)nn1C	7	nt	-19	91*	0	16
COc1ccc(OCc2cc(-c3ccc(Cl)cc3)no2)cc1	2	99	-36	-17	1	22
Cc1onc(-c2ccccc2)c1-c1n[nH]c(=S)n1-c1ccccc1Cl	12	106	-2	30	8	4
N#Cc1c(NC(=O)CSc2nnc(-c3ccco3)n2-c2ccccc2)sc2c1CCC2	41	98	-4	5	3	5
COc1ccc(-c2nc(CS(=O)CC(=O)N3CCCC3)c(C)o2)cc1 (configuration not stated)	-1	102	18	99*	14	3
SMILES	Arr AP2 block	DSG3 Ab inh	NALP1 inh	ALR inh	PolyA inh	NLRP3 yeast inh
CCC1=C(c2ccc(OC)cc2)CCC(C(=O)O)C1C (configuration not stated)	2	121	nt	nt	nt	nt
CCOc1ccc(NC(=O)Cn2nnc(C(=O)NCc3ccc4c(c3)OCO4)c2N)cc1	16	93	19	-8	-13	8
Nc1nnnn1/N=C/c1ccc(O)cc1	19	94	6	96*	3	-7
O=S(=O)(Nc1ccc(O)c(NS(=O)(=O)c2ccccc2)c1)c1ccccc1	9	100	-5	87*	10	4
Cc1ccc(C(C#N)=Cc2ccc3c(c2)OCO3)cc1	nt	107	nt	nt	nt	nt
O=C(Nc1ccc(S(=O)(=O)Nc2nccs2)cc1)c1nn(-c2ccccc2)ccc1=O	1	83	-5	-7	-2	13
O=C(CN1CCN(S(=O)(=O)c2cc(Cl)ccc2Cl)CC1)Nc1ccc2c(c1)OCCO2	-7	97	39	nt	nt	5
Cc1cc(NC(=O)CCCN2C(=O)/C(=C/c3cccs3)SC2=S)no1	-18	16*	29	-2	4	9
Cc1c(C(=O)N2CCN(c3ccc([N+](=O)[O-])cc3)CC2)sc2ncn(CC(=O)N3CCOCC3)c(=O)c12	9	102	1	33	9	11
Cn1nc(C(=O)NCCOc2ccccc2)c2ccccc2c1=O	37	99	-8	-1	-13	7
Cc1nc(-c2cccc(NC(=O)c3ccc(Cl)c(S(=O)(=O)N4CCCC4)c3)c2)cs1	nt	108	nt	nt	nt	nt
COc1ccc(CNc2cc(C)ccc2C)c(OC)c1OC	-3	94	28	98*	-13	10
Cc1nc(SCC(=O)N2CCN(c3ccccc3)CC2)n[nH]1	21	105	-2	99*	-5	5
Cc1nc2ccc(-c3ccccc3)cc2o1	-11	111	12	96*	6	7
N=C(N1CCCc2ccccc21)N1CCCc2ccccc21	-6	107	nt	nt	nt	nt
CC1CC(C)CN(S(=O)(=O)c2ccc3c(c2)CC(=O)N3)C1 (configuration not stated)	8	nt	nt	-1	nt	9
Cc1ccc(C)c(NC(=S)NC2CC3CCC(C2)N3Cc2ccco2)c1 (configuration not stated)	37	80*	-7	4	2	8
Cc1ccc(C(C2=C(O)CC(C)(C)CC2=O)C2C(=O)CC(C)(C)CC2=O)s1 (configuration not stated)	36	nt	9	98*	4	14
O=C(O)c1cccc(-n2cccc2/C=C2/NC(=O)N(c3ccc(Cl)cc3)C2=O)c1	4	41*	12	nt	nt	nt
O=S(=O)(c1ccccc1)N1N=C(c2ccc(O)cc2)CC1c1ccco1 (configuration not stated)	-1	122	-2	100*	6	10
Cn1cc(SCC(=O)Nc2ccc3c(c2)OCCO3)c2ccccc21	-5	104	36	99*	7	21
Cc1ccc(C2=N/C(=C\N3CCCCC3)C(=O)O2)cc1	16	103	38*	-3	4	30
